Data published in paper PMC2992178 (Diabetes Care, 2010).
Read-outs that look alike come from different tables or passages of the source.

Assays:
[1] = type: in vivo, human; conditions: for AUC0-∞/D, AUC0-∞ to dose ratio / Cmax/D, Cmax to dose ratio / Cl, clearance / Mean resistance time / Vz, volume of distribution / Cmax, maximum plasma concentration / Tmax, time to maximal concentration / t½, half-life: obese type 2 diabetes (n=7), mean ± SD; for Cl, clearance / Mean resistance time / Vz, volume of distribution / t½, half-life: noncompartmental; for Cmax, maximum plasma concentration / Tmax, time to maximal concentration: plasma RIA; for t½, half-life: plasma
[2] = test system: obese subjects with type 2 diabetes; experiment: Euglycemic clamp; type: in vivo, human; conditions: obese type 2 diabetes
[3] = Plasma lispro pharmacokinetics after subcutaneous injection, healthy subjects; type: in vivo, human; conditions: healthy subjects (n=6), 10 units s.c., mean ± SD
Procedure, shortened: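 Venous blood was drawn every 10 min for 3 h, then every 20 min, after a 10-unit subcutaneous abdominal lispro dose under a euglycemic clamp. Type 2 diabetic subjects had first received an overnight IV insulin infusion. Samples went into citrate tubes with protease inhibitors, were spun at 4°C, snap-frozen and stored at −80°C. Lispro was measured by specific radioimmunoassay in duplicate. Noncompartmental analysis gave Cmax, AUC0-∞, Cl and dose ratios; non-normal data were log-transformed.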

[4] = test system: healthy subjects; experiment: Euglycemic clamp; type: in vivo, human; conditions: 10 units s.c.
Procedure, shortened: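 Healthy volunteers fasted overnight from 8:00 p.m., then received a single 10-unit lispro dose by pen with an 8-mm needle. It went into abdominal subcutaneous fat 8 cm above the umbilicus and 10 cm from the midline. Plasma glucose was read every 5 min and clamped at 5–6 mmol/l with IV 20% dextrose for 8 h. GIRmax, tGIRmax and GItot came from GIR–time data; GIR was also plotted against plasma lispro concentration.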

lispro
Cmax/D lower in subjects with type 2 diabetes than in healthy subjects ([1]; 10 units s.c., P < 0.001): 41%
AUC0-∞/D, AUC0-∞ to dose ratio ([1]; 10 units s.c.): 1.056 ± 0.264 min/L
Cmax/D, Cmax to dose ratio ([1]; 10 units s.c.): 0.0054 ± 0.0005 L
Cl, clearance ([1]; 10 units s.c.): 0.99 ± 0.22 L/min
Mean resistance time ([1]; 10 units s.c.): 180 ± 65 min
Vz, volume of distribution ([1]; 10 units s.c.): 118 ± 34 L
Cmax, maximum plasma concentration ([1]; 10 units s.c.): 310 ± 28 pmol/L
Tmax, time to maximal concentration ([1]; 10 units s.c.): 0.928 ± 0.233 h
t½, half-life ([1]; 10 units s.c.): 1.67 ± 0.567 h
AUC0-∞/D, AUC0-∞ to dose ratio ([1]; 30 units s.c.): 1.140 ± 0.188 min/L
Cmax/D, Cmax to dose ratio ([1]; 30 units s.c.): 0.0047 ± 0.0012 L
Cl, clearance ([1]; 30 units s.c.): 0.90 ± 0.14 L/min
Mean resistance time ([1]; 30 units s.c.): 196 ± 30 min
Vz, volume of distribution ([1]; 30 units s.c.): 104 ± 53 L
Cmax, maximum plasma concentration ([1]; 30 units s.c.): 808 ± 218 ^‖ pmol/l
Tmax, time to maximal concentration ([1]; 30 units s.c.): 1.48 ± 0.365 h
t½, half-life ([1]; 30 units s.c.): 1.62 ± 0.633 h
AUC0-∞/D, AUC0-∞ to dose ratio ([1]; 50 units s.c.): 1.296 ± 0.208 min/L
Cmax/D, Cmax to dose ratio ([1]; 50 units s.c.): 0.0046 ± 0.0012 L
Cl, clearance ([1]; 50 units s.c.): 0.79 ± 0.13 L/min
Mean resistance time ([1]; 50 units s.c.): 236 ± 49 min
Vz, volume of distribution ([1]; 50 units s.c.): 107 ± 46 L
Cmax, maximum plasma concentration ([1]; 50 units s.c.): 1,313 ± 346 ^‖ ^# pmol/l
t½, half-life ([1]; 50 units s.c.): 2.27 ± 1.2 h
delay of Tmax ([1]; obese type 2 diabetes, 50 units versus 10 units, P < 0.001): 1.23 h
GIRmax as % of the value measured in healthy subjects ([2]; 10 units s.c., P < 0.0001): 7%
GItot as % of the value measured in healthy subjects ([2]; 10 units s.c., P < 0.0001): 4%
prolongation of tGIRmax versus healthy subjects ([2]; 10 units s.c., P < 0.0001): 1 h
average difference between Tmax and tGIRmax ([2]; 10 units s.c., P < 0.0007 versus healthy): 1.23 h
average difference between Tmax and tGIRmax ([2]; 30 units s.c.): 1.43 h
average difference between Tmax and tGIRmax ([2]; 50 units s.c.): 1.92 h
AUC0-∞/D, AUC0-∞ to dose ratio [3]: 1.190 ± 0.302 min/L
Cmax/D, Cmax to dose ratio [3]: 0.0091 ± 0.0007 L
Cl, clearance ([3]; noncompartmental): 0.88 ± 0.21 L/min
Mean resistance time ([3]; noncompartmental): 119 ± 21 min
Vz, volume of distribution ([3]; noncompartmental): 67 ± 16 L
Cmax, maximum plasma concentration ([3]; plasma RIA): 0.523 ± 0.042 nM
Tmax, time to maximal concentration ([3]; plasma RIA): 0.805 ± 0.0683 h
AUC0-∞, area under the lispro plasma concentration curve ([3]; plasma RIA, noncompartmental): 68,462 ± 17,346 pmol/min/l
t½, half-life ([3]; plasma, noncompartmental): 1.12 ± 0.25 h
average difference between Tmax and tGIRmax [4]: 0.317 h
initial GIR response ([4]; at insulin concentrations nearing 40 pmol/l): 2.22 mg/kg/min
